Results published in ChEMBL document CHEMBL5661979, “Pharmacological inhibition of BMK1 suppresses tumor growth through promyelocytic leukemia protein” (Cancer Cell, 2010).

How the values were obtained:
[1] = biological target: T1, Dual specificity mitogen-activated protein kinase kinase 3 (Homo sapiens) (UniProt P46734); test: Inhibition of MAP2K3 in human HeLa cells lysate at 10 uM pre incubated for 15 mins followed by ADP acyl phosphate probe addition and measured after 10 mins by LC-MS/MS analysis relative to control; type: subcellular; settings: time 25.0 min
T1 sequence (whole entry): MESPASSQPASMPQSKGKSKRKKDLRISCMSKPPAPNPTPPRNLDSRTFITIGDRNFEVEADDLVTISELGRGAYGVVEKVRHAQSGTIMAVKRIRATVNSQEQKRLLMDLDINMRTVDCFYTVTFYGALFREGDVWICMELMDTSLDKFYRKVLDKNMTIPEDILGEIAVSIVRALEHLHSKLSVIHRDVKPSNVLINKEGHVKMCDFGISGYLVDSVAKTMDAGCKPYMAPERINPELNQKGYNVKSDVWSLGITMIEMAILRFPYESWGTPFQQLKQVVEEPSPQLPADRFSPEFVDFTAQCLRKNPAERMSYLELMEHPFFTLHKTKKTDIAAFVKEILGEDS

[2] = biological target: Inhibitor of nuclear factor kappa-B kinase subunit beta (Homo sapiens, UniProt O14920); test: Inhibition of IKKB in human HeLa cells lysate pre incubated for 15 mins followed by ADP acyl phosphate probe addition and measured after 10 mins by LC-MS/MS analysis; type: subcellular
[3] = Toxicity in C57Bl/6 mouse assessed as effect on total bilirubin level at 50 mg/kg, ip for 14 days (reference value: 0.3 mg/dl); type: organism-based; settings: in vivo, 336 h, time 14 day
[4] = biological target: Tyrosine-protein kinase receptor UFO (Homo sapiens, UniProt P30530); test: Inhibition of AXL in human HeLa cells lysate pre incubated for 15 mins followed by ADP acyl phosphate probe addition and measured after 10 mins by LC-MS/MS analysis; type: subcellular
Summary of the method: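 KiNativ-type profiling in HeLa lysate (5 mg/mL total protein). Lysate preincubated 15 min with inhibitor at 50, 10, 2, 0.8 or 0 μM, then ATP or ADP acylphosphate probe added (5 μM final) for 10 min. Reaction stopped with urea and analysed by targeted MS, using up to four fragment ions per kinase peptide-probe conjugate. % inhibition calculated against untreated lysate. Duplicate reactions.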

[5] = biological target: Serine/threonine-protein kinase 16 (Homo sapiens, UniProt O75716); test: Inhibition of MPSK1 in human HeLa cells lysate at 50 uM pre incubated for 15 mins followed by ATP acyl phosphate probe addition and measured after 10 mins by LC-MS/MS analysis relative to control; type: subcellular; settings: time 25.0 min
Sequence of Serine/threonine-protein kinase 16 (O75716 whole entry): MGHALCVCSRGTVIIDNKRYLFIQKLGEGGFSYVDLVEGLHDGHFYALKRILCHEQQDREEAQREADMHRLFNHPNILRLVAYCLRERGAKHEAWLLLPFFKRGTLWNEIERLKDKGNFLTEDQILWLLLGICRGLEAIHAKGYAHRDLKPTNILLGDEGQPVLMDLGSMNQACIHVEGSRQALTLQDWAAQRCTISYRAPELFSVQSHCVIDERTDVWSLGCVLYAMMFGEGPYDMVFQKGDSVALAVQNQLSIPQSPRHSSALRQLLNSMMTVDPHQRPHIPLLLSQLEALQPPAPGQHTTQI

[6] = biological target: Serine/threonine-protein kinase MARK2 (Homo sapiens, UniProt Q7KZI7); test: Inhibition of MARK2 in human HeLa cells lysate pre incubated for 15 mins followed by ADP acyl phosphate probe addition and measured after 10 mins by LC-MS/MS analysis; type: subcellular
Sequence of Serine/threonine-protein kinase MARK2 (Q7KZI7 whole entry): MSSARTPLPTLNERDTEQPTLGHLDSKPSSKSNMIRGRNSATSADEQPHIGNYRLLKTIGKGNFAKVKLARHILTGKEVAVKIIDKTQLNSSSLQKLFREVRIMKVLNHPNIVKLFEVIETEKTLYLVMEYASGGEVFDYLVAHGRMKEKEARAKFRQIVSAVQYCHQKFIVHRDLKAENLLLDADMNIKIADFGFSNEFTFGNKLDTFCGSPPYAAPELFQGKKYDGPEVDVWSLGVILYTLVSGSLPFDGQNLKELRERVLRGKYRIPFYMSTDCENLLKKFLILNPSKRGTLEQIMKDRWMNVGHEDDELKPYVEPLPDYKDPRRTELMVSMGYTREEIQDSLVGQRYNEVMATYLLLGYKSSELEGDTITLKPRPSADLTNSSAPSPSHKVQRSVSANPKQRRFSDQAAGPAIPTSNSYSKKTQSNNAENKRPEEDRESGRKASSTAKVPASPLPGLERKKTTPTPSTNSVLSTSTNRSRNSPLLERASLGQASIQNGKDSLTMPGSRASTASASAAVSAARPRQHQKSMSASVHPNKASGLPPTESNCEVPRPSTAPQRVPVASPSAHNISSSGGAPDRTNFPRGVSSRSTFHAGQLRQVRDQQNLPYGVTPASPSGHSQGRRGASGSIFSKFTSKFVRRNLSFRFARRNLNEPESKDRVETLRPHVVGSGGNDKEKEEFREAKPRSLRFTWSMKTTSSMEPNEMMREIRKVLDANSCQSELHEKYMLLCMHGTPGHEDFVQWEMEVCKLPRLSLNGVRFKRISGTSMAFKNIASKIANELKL

[7] = biological target: Cyclin-dependent kinase 11B (Homo sapiens, UniProt P21127); test: Inhibition of PITSLRE in human HeLa cells lysate pre incubated for 15 mins followed by ATP acyl phosphate probe addition and measured after 10 mins by LC-MS/MS analysis; type: subcellular
Sequence of Cyclin-dependent kinase 11B (P21127 whole entry): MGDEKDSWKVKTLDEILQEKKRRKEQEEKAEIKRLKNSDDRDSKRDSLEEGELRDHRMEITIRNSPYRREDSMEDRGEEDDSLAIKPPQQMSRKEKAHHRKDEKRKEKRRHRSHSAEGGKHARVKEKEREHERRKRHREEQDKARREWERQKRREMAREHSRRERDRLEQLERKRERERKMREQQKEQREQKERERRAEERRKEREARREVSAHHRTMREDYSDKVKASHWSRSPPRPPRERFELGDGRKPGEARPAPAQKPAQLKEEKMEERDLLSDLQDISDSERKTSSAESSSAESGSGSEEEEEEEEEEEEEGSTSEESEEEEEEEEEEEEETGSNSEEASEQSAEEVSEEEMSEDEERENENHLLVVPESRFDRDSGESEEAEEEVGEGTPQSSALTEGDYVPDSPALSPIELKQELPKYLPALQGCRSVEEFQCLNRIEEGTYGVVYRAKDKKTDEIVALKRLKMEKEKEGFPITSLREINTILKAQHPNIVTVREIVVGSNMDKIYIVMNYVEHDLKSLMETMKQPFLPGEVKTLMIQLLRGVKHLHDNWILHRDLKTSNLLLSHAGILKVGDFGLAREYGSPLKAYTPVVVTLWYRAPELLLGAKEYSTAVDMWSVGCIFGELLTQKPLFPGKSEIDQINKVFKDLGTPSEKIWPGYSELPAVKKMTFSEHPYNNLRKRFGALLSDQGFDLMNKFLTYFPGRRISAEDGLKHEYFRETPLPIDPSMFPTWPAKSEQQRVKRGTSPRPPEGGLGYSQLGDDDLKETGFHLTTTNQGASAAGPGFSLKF

[8] = biological target: Serine/threonine-protein kinase 3/4 (Homo sapiens, UniProt Q13043+Q13188); test: Inhibition of MST1/2 in human HeLa cells lysate pre incubated for 15 mins followed by ATP acyl phosphate probe addition and measured after 10 mins by LC-MS/MS analysis; type: subcellular
[9] = biological target: Tyrosine-protein kinase Lyn (Homo sapiens, UniProt P07948); test: Inhibition of LYN in human HeLa cells lysate at 2 uM pre incubated for 15 mins followed by ATP acyl phosphate probe addition and measured after 10 mins by LC-MS/MS analysis relative to control; type: subcellular; settings: time 25.0 min
[10] = biological target: RAC-alpha serine/threonine-protein kinase (Homo sapiens, UniProt P31749); test: Inhibition of AKT1 in human HeLa cells lysate at 50 uM pre incubated for 15 mins followed by ATP acyl phosphate probe addition and measured after 10 mins by LC-MS/MS analysis relative to control; type: subcellular; settings: time 25.0 min
Sequence of RAC-alpha serine/threonine-protein kinase (P31749 whole entry, the tested form may be a part): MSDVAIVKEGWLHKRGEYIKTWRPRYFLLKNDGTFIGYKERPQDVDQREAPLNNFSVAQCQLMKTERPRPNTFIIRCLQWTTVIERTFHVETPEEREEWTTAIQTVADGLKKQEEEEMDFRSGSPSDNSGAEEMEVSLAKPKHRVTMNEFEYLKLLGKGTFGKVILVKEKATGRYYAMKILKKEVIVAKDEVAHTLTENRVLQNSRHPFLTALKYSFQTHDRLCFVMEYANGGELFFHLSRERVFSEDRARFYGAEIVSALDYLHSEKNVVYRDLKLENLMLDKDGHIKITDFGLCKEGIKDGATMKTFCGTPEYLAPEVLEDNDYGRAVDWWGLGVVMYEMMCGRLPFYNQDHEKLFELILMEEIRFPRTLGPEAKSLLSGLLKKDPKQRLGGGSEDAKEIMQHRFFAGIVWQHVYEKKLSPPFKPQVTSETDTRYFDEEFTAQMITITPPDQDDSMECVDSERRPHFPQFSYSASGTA
Summary of the method: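 HeLa cell lysates (5 mg/mL total protein) were preincubated with inhibitor at 0, 0.8, 2, 10 or 50 μM for 15 min. ATP or ADP acylphosphate probe was then added (5 μM final) for 10 min, and reactions were stopped with urea. Up to four fragment ions per kinase probe-peptide were quantified by targeted MS. % inhibition was taken relative to untreated lysate. Run in duplicate.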

[11] = biological target: Ribosomal protein S6 kinase alpha-5 (Homo sapiens, UniProt O75582); test: Inhibition of MSK1 domain 1 K1 site in human HeLa cells lysate at 2 uM pre incubated for 15 mins followed by ADP acyl phosphate probe addition and measured after 10 mins by LC-MS/MS analysis relative to control; type: subcellular; settings: time 25.0 min
[12] = biological target: Serine/threonine-protein kinase/endoribonuclease IRE1 (Homo sapiens, UniProt O75460); test: Inhibition of IRE1 in human HeLa cells lysate pre incubated for 15 mins followed by ADP acyl phosphate probe addition and measured after 10 mins by LC-MS/MS analysis; type: subcellular
Sequence of Serine/threonine-protein kinase/endoribonuclease IRE1 (O75460 whole entry, the tested form may be a part): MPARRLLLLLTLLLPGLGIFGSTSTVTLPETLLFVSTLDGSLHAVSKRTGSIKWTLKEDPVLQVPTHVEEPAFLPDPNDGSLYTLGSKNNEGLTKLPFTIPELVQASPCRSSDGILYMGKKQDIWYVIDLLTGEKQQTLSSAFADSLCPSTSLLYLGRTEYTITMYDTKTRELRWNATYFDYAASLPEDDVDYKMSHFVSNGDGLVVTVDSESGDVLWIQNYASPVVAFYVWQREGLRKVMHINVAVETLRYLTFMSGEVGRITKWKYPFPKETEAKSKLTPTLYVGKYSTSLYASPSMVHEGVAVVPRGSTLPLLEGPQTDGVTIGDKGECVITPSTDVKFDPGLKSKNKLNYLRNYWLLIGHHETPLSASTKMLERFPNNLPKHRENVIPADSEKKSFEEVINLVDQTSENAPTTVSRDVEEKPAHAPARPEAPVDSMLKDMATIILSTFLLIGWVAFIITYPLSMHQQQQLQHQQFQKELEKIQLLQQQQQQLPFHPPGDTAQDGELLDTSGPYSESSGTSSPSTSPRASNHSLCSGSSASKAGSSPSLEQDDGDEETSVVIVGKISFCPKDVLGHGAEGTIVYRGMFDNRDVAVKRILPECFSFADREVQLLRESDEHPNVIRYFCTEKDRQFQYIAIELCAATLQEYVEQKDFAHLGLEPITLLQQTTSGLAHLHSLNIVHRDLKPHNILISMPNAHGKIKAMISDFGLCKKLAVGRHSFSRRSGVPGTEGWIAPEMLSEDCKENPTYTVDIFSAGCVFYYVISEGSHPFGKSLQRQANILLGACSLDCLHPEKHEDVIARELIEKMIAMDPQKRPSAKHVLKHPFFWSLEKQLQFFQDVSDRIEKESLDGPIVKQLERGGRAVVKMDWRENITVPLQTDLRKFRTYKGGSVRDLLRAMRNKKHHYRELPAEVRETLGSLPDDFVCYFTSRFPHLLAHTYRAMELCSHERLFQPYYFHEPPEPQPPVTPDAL

[13] = biological target: Ribosomal protein S6 kinase alpha-1 (Homo sapiens, UniProt Q15418); test: Inhibition of RSK1 domain 2 K1 site in human HeLa cells lysate pre incubated for 15 mins followed by ADP acyl phosphate probe addition and measured after 10 mins by LC-MS/MS analysis; type: subcellular
Sequence of Ribosomal protein S6 kinase alpha-1 (Q15418 whole entry, the tested form may be a part): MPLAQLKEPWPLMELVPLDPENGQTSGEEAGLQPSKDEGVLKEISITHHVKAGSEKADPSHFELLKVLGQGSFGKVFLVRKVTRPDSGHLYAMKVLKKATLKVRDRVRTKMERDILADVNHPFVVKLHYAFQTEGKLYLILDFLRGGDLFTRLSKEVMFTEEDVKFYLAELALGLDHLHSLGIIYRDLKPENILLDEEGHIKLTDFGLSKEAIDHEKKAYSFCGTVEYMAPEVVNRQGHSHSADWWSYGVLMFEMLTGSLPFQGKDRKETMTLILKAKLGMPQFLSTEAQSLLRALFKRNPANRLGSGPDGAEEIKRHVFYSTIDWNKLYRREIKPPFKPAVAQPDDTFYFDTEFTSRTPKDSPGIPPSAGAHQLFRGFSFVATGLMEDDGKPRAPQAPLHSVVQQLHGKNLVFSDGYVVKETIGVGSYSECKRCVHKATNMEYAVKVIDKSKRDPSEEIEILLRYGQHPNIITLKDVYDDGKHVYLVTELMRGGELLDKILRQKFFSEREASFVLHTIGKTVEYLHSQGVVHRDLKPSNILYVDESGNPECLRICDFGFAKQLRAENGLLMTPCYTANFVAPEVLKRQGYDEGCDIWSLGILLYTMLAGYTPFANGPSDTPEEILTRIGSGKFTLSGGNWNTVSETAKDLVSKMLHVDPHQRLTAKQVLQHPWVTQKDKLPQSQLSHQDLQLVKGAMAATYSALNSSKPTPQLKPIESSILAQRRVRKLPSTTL

[14] = biological target: Serine/threonine-protein kinase 38-like (Homo sapiens, UniProt Q9Y2H1); test: Inhibition of NDR2 in human HeLa cells lysate at 10 uM pre incubated for 15 mins followed by ADP acyl phosphate probe addition and measured after 10 mins by LC-MS/MS analysis relative to control; type: subcellular; settings: time 25.0 min
Sequence of Serine/threonine-protein kinase 38-like (Q9Y2H1 2-464 limits assumed): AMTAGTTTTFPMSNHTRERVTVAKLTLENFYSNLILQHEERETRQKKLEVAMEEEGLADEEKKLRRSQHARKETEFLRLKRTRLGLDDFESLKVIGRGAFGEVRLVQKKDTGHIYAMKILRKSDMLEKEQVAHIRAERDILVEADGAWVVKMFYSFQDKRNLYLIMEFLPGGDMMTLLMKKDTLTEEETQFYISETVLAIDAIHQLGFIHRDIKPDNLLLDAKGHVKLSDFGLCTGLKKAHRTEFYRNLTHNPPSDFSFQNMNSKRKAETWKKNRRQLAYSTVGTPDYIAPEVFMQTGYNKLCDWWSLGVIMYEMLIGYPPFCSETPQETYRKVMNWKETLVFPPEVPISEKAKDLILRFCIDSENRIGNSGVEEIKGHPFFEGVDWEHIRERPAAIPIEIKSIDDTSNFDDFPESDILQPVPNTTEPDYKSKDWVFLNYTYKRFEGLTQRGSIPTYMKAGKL

RPS6KA1/RPS6KA2/RPS6KA3 = RPS6KA1/RPS6KA2/RPS6KA3 (Homo sapiens, UniProt P51812+Q15349+Q15418); test: Inhibition of RSK1/2/3 in human HeLa cells lysate at 50 uM pre incubated for 15 mins followed by ADP acyl phosphate probe addition and measured after 10 mins by LC-MS/MS analysis relative to control; type: subcellular; settings: time 25.0 min
[15] = biological target: Mitogen-activated protein kinase kinase kinase 20 (Homo sapiens, UniProt Q9NYL2); test: Inhibition of ZAK in human HeLa cells lysate pre incubated for 15 mins followed by ATP acyl phosphate probe addition and measured after 10 mins by LC-MS/MS analysis; type: subcellular
[16] = Inhibition of HGK/MINK/TNIK in human HeLa cells lysate at 50 uM pre incubated for 15 mins followed by ATP acyl phosphate probe addition and measured after 10 mins by LC-MS/MS analysis relative to control; settings: 25 min, condition cancer
[17] = biological target: Glycogen synthase kinase-3 alpha (Homo sapiens, UniProt P49840); test: Inhibition of GSK3A in human HeLa cells lysate at 50 uM pre incubated for 15 mins followed by ATP acyl phosphate probe addition and measured after 10 mins by LC-MS/MS analysis relative to control; type: subcellular; settings: time 25.0 min
Sequence of Glycogen synthase kinase-3 alpha (P49840 2-483 limits assumed): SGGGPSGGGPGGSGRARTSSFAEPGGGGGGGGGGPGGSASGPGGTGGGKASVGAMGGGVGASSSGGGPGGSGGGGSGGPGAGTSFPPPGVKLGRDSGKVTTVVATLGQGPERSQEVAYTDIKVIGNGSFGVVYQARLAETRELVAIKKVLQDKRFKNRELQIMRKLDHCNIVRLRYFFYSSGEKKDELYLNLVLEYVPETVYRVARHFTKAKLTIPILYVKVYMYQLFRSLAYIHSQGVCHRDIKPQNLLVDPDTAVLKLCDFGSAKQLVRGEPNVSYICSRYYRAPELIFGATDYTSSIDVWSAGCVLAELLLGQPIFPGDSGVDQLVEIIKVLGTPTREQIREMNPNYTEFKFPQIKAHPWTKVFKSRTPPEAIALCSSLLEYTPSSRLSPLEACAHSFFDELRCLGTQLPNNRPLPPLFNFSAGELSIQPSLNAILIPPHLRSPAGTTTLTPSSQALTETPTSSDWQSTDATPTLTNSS

CCOc1cc(N2CCC(O)CC2)ccc1Nc1ncc2c(n1)N(C)c1ccccc1C(=O)N2C
inhibition [1]: -9.7%
IC50 [2]: > 50 µM
Activity [3]: 0.3 mg/dL
IC50 [4]: > 50 µM
inhibition [5]: -8.9%
IC50 [6]: > 50 µM
IC50 [7]: > 50 µM
IC50 [8]: > 50 µM
inhibition [9]: -6.3%
inhibition [10]: 15.4%
inhibition [11]: 28%
IC50 [12]: > 50 µM
IC50 [13]: 29 µM
inhibition [14]: 15.9%
inhibition (RPS6KA1/RPS6KA2/RPS6KA3): -2.1%
IC50 [15]: > 50 µM
inhibition at 50 µM [16]: -2.6%
inhibition [17]: 10.4%
